Assay outcomes: PubChem, several laboratories
HCV NS3 hel inh – inhibitors of HCV NS3 helicase, primary screen, biochemical, Cy5 molecular beacon fluorescence; NS3 helicase DNA unwinding; 0.56% of 290,000 active; inhibition, % at 10.9 µM;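 active = inhibition above the mean of all tested compounds plus 3 SD, set per campaign, cut at about 35% in these data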;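 note: 0% = DMSO wells and 100% = thioflavine S control wells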
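Measured by: Cy5 fluorescence, 0 and 60 min reads / Assay system: NS3 helicase fragment of HCV / Control set: low DMSO, high thioflavine S at 110 µM / Times: 1 h reaction at 25 °C, ATP-initiated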
UPR CHOP act – activators of apoptotic CHOP UPR arm, primary screen, cell-based, CHO-CHOP luciferase reporter, luminescence, uHTS; UPR activation; percent of tunicamycin response over DMSO baseline; activation, % at 10 µM; 0.34% of 330,000 active; AID 449763, 2010;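 active = at 10 µM dose, activation of 40% or more, normalized to positive control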;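 note: 100% = tunicamycin at 10 µg/mL and 0% = DMSO alone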
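Test system: CHO-CHOP cells, stable luciferase reporter of PERK-eIF2a-CHOP signalling | Quantity: 500 CHO-CHOP cells per well | Buffer or medium: F12 plus 10% serum | Compound dosing: 10 µM single point, 0.5% DMSO | Schedule: 6 h compound treatment, 37 °C | Signal: Luciferase luminescence | Control set: Tunicamycin high control, DMSO low control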
CHOP inhibitor – inhibitors of CHOP promoter induction, primary screen, cell-based, unfolded protein response, luciferase reporter; CHO-K1 CHOP-promoter luciferase, tunicamycin-induced, 15-18 h; inhibition, % at 10 µM; 3.8% of 220,000 active; AID 2732, 2010;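 active = compounds that reduced the stress-induced luciferase reporter signal by more than about 70% of percent inhibition, limit read from the data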;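 note: 0% = tunicamycin plus vehicle and 100% = wells without tunicamycin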
PfM18AAP inh – PfM18AAP inhibitors, malaria aminopeptidase, primary screen, biochemical, QFRET, recombinant enzyme; H-Glu-NHMec fluorogenic cleavage; AID 1822, 2009; inhibition, % at 7.35 µM; 1.2% of 290,000 active;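 active = inhibition above the campaign mean inhibition over all tested compounds plus 3 SD, cut at about 28% in these data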;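 note: 0% = plate median of test compound wells and 100% = 2 mM ZnCl2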
p97 ATPase inh – inhibitors of human p97 ATPase, primary screen, biochemical; recombinant p97 ATPase, Kinase-Glo ATP luminescence, 3 h; inhibition, % at 8 µM; 0.42% of 220,000 active; in the data active = inhibition above about 15%;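 note: 0% = DMSO vehicle and 100% = wells lacking enzyme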
Target sequence (P55072 whole entry, looked up): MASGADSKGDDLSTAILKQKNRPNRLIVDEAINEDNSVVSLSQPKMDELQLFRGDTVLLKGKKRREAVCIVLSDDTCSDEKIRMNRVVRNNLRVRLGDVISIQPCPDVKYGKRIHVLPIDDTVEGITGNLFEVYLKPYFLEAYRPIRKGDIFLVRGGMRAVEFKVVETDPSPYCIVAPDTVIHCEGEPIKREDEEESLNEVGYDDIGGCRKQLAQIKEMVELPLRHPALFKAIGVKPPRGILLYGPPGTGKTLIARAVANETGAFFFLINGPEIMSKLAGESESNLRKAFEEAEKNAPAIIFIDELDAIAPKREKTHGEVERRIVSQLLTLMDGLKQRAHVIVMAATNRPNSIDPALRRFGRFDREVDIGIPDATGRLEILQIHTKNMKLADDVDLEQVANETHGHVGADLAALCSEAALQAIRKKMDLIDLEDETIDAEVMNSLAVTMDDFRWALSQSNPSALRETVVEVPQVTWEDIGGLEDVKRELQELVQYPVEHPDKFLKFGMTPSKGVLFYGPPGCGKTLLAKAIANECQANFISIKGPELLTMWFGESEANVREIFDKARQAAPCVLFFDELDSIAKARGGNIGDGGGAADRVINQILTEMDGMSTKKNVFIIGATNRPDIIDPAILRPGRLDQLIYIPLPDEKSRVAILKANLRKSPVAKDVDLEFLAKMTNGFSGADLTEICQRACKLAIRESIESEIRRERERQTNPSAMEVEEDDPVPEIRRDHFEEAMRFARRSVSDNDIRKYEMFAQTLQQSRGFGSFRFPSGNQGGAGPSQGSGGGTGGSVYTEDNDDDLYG
XBP1 UPR activ – activators of adaptive XBP1 UPR arm, primary screen, cell-based, CHO-XBP1 luciferase reporter, luminescence, uHTS; IRE1-XBP1 UPR activation; percent of tunicamycin response, DMSO as zero; activation, % at 20 µM; 0.33% of 330,000 active; AID 463104, 2010;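 active = versus positive control, 20 µM dose yields 30% or more activation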;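 note: 100% = tunicamycin at 10 µg/mL and 0% = DMSO only wells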
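Assay system: CHO-XBP1 luciferase reporter cells; Schedule: 6 h treatment, 37 °C; Detection: glow luminescence from Steady-Glo reagent; Benchmarks: high control tunicamycin 10 µg/mL final, low control DMSO vehicle only.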
The depositor's hits bear a star; . = not tested or not shown. The list is not random: actives were taken first. Their share in the collection is about 4.5%.

SMILES | HCV NS3 hel inh | UPR CHOP act | CHOP inhibitor | PfM18AAP inh | p97 ATPase inh | XBP1 UPR activ
Cc1ccc(-n2nc3c(N4CCC(C(=O)NCc5ccccc5C)CC4)nnc(C)c3c2C)cc1 | -85 | 0 | . | 3 | . | 16
CCCOc1ccc(C(=O)NNC(=O)c2cccc(S(=O)(=O)N3CCN(C(C)=O)CC3)c2)cc1OC | . | 2 | . | . | . | -4
N#C/C(=C(/O)COC(=O)CSc1ccc(Cl)cc1)c1nc2ccccc2[nH]1 | -6 | -1 | 82* | 3 | 5 | -3
Cc1cccc2cc(C#N)c(NCCNC(=O)NC3CCCCC3)nc12 | -10 | 1 | 72* | 0 | -5 | 0
COc1cc(CN(C)CC2CCCN(CCc3ccccc3F)C2)cc(Cl)c1OC (stereo unspecified) | -66 | 2 | . | 0 | . | -3
Cn1cccc1/C=N/n1cnnc1 | -1 | 0 | 15 | 3 | -2 | 1
O=C(O)CCCCCN1C(=O)/C(=C\c2cn(-c3ccccc3)nc2-c2cccs2)SC1=S | 29 | 3 | 9 | 0 | -14 | -1
O=C(Nc1nccs1)c1ccc(Br)s1 | -6 | 4 | . | -13 | . | -2
COc1cccc(OCc2cc(C(=O)NC(C)c3cnn(C)c3C)no2)c1 (stereo unspecified) | -3 | 5 | . | 6 | . | 0
Nc1nc(/C=C/c2ccc(F)cc2)nc(-c2ccccc2O)n1 | 3 | 2 | 80* | -11 | 3 | 0
COc1ccc(-c2nc(CS(=O)(=O)CC(=O)NC3CCC(C)CC3)c(C)o2)cc1 (stereo unspecified) | -9 | -1 | . | -4 | . | -4
COc1ccc(CCNC(=O)c2ccc(Br)cc2)cc1 | 1 | . | . | -1 | . | .
CNc1oc(-c2ccc(Cl)cc2)nc1P(=O)(c1ccccc1)c1ccccc1 | -16 | 0 | 71* | 3 | 1 | 0
OC(COc1ccccc1)Cn1c2ccccc2c2ccccc21 (stereo unspecified) | -13 | 1 | 89* | 5 | 0 | -3
CC(C)(C)C1CCC2(CC1)C(C#N)=C(SCC(=O)NC1CCCCC1)NC(=O)C2C#N (stereo unspecified) | 19 | -3 | 81* | -11 | 4 | 1
CCOC(=O)N1CCN(C(=O)CSc2nnc3[nH]c(=O)c(C)c(C)n23)CC1 | . | -1 | . | . | . | -3
CNC(=O)CC1C(=O)N(c2ccc(OC)cc2)C(=S)N1NC(=O)c1cccc(F)c1 (stereo unspecified) | 2 | 1 | -10 | 6 | -5 | -2
Clc1ccc(/C=N/NC(=Nc2ccccc2)c2ccccn2)c(Cl)c1 | -3 | -2 | 81* | 1 | -3 | 0
C=CCn1c(-c2csc(-c3ccc(Cl)cc3)n2)n[nH]c1=S | 2 | -1 | 72* | 3 | -1 | 3
COc1ccc2nc(C)cc(SCC(=O)N/N=C/c3ccco3)c2c1 | 26 | 0 | . | 28 | . | 0
Brc1ccc(-n2cccc2/C=N/n2cnnc2)cc1 | 3 | -1 | 49 | 31* | 2 | -2
Oc1ccc(N=Nc2ccccc2-c2nn[nH]n2)c(O)c1 | -4 | -1 | . | 34* | . | -3
CCc1cccc(NC(=O)CS(=O)Cc2nc(-c3ccc(C)cc3)oc2C)c1 (stereo unspecified) | -5 | 0 | 93* | -7 | -12 | -2
CC(=O)C1=C(O)C(=O)N(c2ccc(Br)cc2)C1c1ccc(Br)cc1 (stereo unspecified) | 2 | 2 | . | 4 | . | -3
Nc1cc(-c2ccc(Br)cc2)nc2cc(-c3ccccc3)nn12 | -10 | 2 | 82* | 0 | 6 | -1
SMILES | HCV NS3 hel inh | UPR CHOP act | CHOP inhibitor | PfM18AAP inh | p97 ATPase inh | XBP1 UPR activ
Cc1ccc(C(C(=O)NC2CCCC2)N2CCc3ccccc32)cc1 (stereo unspecified) | -2 | 1 | 79* | -3 | 3 | -1
COc1ccc(CCC(C)Nc2ccc(F)cc2)cc1 (stereo unspecified) | -5 | -2 | 88* | 5 | 1 | -3
CC(C)Oc1ccccc1C1CC(=O)Nc2cc3c(cc21)OCO3 (stereo unspecified) | -5 | -2 | . | -7 | 5 | 7
CCC(C)n1c(SCc2ccc([N+](=O)[O-])cc2)nc2ccsc2c1=O (stereo unspecified) | -13 | 2 | 74* | 7 | 1 | 2
O=C(COc1ccc(Cl)cc1)NCCSCc1cccc(Cl)c1 | -5 | -2 | 83* | -2 | -8 | 0
COc1cccc(/C=N/Nc2nn3cnnc3c3ccccc23)c1O | 4 | 1 | -20 | 31* | -4 | 2
S=C(Nc1ccc(Nc2ccccc2)cc1)NC1CCCCCC1 | -31 | 3 | 80* | -11 | -6 | 0
CCn1c(C)cc(/C=C2/NC(=O)N(c3ccccc3)C2=O)c1C | 9 | 8 | 13 | -2 | 10 | 5
Cc1cccc(-n2ncc3c2CCCC3NC(=O)Cc2c(C)noc2C)c1C (stereo unspecified) | 4 | 5 | . | 1 | . | -6
O=Cc1cn(-c2ccccc2)nc1-c1cc2ccccc2oc1=O | -7 | -1 | 88* | 6 | 2 | 1
O=c1[nH]c(C2CCCN(S(=O)(=O)c3ccc(F)cc3)C2)nc2c1nnn2Cc1ccccc1 (stereo unspecified) | 6 | 2 | 90* | -1 | -6 | 1
Cc1cc(C)cc(N(CCC#N)C(=O)CSc2n[nH]c(N)n2)c1 | . | -2 | . | . | . | 3
NC(=S)NNc1c(F)c(F)c(F)c(F)c1F | 16 | 0 | -1 | 15 | -5 | 0
CCOc1nc(Nc2ccc(OC)c(Cl)c2)nc(OCC)n1 | -3 | -2 | 83* | 5 | -1 | 0
CCOC(=O)c1c(N)nn(C(=O)c2ccccc2F)c1-c1ccc(OC)cc1 | -3 | 1 | 21 | -6 | 1 | -1
O=C(NCCC1=CCCCC1)C1CCC(CNc2nc(=S)[nH]c3ccccc23)CC1 (stereo unspecified) | 9 | 3 | 94* | 1 | 0 | 10
Oc1ccccc1/C=N/n1c(-c2ccccc2)n[nH]c1=S | 0 | 1 | . | 26 | . | 5
C=CCN(C(=O)c1csnn1)C(C(=O)NCc1ccc(F)cc1)c1sccc1C (stereo unspecified) | 8 | 2 | . | 3 | . | -2
